ChEMBL document CHEMBL1140495, “Neutral 5-substituted 4-anilinoquinazolines as potent, orally active inhibitors of erbB2 receptor tyrosine kinase” (Bioorg Med Chem Lett, 2007)
Each block holds one molecule with its values, some of them ahead of it. Active and inactive are the calls of the source. The calls are words filed in the database; no cut-off is given here.

Tests used:
KB [1] = test: Effect on growth of human KB cells
[2] = target: T1, Receptor tyrosine-protein kinase erbB-2 (Homo sapiens, UniProt P04626); test: Inhibition of ErbB2 kinase
T1 sequence (P04626 whole entry): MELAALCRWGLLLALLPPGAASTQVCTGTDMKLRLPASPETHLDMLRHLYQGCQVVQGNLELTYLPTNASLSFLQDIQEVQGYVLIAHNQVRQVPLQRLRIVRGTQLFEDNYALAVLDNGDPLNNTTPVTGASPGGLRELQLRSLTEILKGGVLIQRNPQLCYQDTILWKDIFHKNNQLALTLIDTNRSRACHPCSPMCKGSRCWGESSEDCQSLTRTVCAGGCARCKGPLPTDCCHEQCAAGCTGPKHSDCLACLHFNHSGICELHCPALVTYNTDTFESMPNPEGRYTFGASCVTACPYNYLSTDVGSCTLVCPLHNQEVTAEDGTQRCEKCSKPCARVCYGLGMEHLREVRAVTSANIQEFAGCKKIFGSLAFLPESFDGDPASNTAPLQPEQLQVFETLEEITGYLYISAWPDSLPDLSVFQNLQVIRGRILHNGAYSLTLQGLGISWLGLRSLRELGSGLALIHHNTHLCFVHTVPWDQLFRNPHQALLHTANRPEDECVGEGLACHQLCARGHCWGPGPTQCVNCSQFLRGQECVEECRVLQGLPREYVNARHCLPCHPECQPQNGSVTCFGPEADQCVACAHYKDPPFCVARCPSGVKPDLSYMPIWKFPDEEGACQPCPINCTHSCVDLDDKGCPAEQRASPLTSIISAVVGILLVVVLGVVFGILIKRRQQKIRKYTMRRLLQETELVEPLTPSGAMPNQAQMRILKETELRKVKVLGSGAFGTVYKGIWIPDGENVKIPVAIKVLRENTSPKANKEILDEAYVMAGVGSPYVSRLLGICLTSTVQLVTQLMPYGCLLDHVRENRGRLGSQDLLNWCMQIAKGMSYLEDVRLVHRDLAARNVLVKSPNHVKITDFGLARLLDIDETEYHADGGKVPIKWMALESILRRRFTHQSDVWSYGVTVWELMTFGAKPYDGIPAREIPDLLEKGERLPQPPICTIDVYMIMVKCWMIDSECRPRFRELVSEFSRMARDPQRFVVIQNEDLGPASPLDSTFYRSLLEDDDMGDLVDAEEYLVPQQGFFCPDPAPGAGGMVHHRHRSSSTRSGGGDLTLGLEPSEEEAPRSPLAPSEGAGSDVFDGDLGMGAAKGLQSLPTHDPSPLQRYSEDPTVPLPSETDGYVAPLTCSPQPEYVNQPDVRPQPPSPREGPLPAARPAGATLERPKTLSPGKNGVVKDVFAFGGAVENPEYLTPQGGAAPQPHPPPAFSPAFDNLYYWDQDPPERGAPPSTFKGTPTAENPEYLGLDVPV

[3] = Antiproliferative activity against BT474C cells; assay type: functional, cell-based; conditions: Homo sapiens
[4] = Lipophilicity, log D of the compound; assay type: physicochemical; conditions: octanol/water
[5] = target: Epidermal growth factor receptor (Homo sapiens, UniProt P00533)
Epidermal growth factor receptor, sequence (P00533 whole entry): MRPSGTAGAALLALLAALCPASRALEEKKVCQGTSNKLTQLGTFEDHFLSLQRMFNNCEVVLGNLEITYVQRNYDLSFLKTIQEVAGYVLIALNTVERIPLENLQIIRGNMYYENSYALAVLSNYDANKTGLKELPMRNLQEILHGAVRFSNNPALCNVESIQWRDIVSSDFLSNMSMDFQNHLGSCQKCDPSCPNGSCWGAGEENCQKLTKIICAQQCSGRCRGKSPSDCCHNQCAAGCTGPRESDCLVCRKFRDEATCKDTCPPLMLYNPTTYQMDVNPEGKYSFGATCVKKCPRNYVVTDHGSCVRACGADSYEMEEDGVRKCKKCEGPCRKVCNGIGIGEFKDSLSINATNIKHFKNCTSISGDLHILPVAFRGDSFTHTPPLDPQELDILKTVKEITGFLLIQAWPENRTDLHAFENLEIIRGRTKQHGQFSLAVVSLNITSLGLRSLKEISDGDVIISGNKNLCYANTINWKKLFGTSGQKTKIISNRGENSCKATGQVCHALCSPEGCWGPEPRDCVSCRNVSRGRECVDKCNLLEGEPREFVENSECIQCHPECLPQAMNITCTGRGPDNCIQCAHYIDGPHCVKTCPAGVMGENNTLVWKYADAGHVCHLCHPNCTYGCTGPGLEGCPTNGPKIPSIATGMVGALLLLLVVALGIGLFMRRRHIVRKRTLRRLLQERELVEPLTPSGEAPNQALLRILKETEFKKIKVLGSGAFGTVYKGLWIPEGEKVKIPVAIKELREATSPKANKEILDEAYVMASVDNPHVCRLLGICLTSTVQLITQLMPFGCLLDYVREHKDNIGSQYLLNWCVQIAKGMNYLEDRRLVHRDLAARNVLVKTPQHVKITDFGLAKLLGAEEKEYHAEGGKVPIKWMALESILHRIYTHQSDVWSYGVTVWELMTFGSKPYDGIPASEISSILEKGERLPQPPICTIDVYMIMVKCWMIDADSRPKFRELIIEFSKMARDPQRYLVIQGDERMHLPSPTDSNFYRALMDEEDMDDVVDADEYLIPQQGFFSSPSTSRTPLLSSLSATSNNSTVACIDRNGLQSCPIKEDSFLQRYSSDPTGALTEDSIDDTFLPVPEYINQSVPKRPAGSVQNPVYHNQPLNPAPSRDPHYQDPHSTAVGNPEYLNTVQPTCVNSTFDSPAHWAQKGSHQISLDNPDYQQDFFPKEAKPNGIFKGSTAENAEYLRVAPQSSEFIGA

[6] = target: T1, Receptor tyrosine-protein kinase erbB-2; test: Inhibition of Erb2 autophosphorylation by cellular clone 24 assay; assay type: functional
KB [7] = test: Antiproliferative activity against human KB cells
Mus musculus [8] = test: AUC (0 to 24 hrs) in Alderley Park mouse at 5 mg/kg, po; assay type: ADME, organism-based, Plasma; parameters: time < 24 hr, dose 5 mg/kg, route oral; conditions: in vivo
How it was run: (§1)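 Pharmacokinetics after intravenous dosing at 2 mg/kg and oral dosing at 5 mg/kg in immunocompetent female Alderley Park mice and in female Alderley Park rats. Male Alderley Park beagles received 50 mg iv and 250 mg p.o.; dog figures are means. AUC is AUC0-24 taken from the oral dose.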

BT474C [9] = test: Antitumor activity against human BT474C cells xenografted mouse at 50 mg/kg, po qd for 21 days; assay type: functional, organism-based; parameters: dose 50 mg/kg
LoVo [10] = test: Growth inhibition of LoVo cells xenografted in rat at 300 mg/kg, po qd; conditions: Homo sapiens
[11] = Plasma concentration in mouse at 50 mg/kg, po in presence of 1-aminobenzotriazole after 4 hrs; assay type: ADME, organism-based; parameters: dose 50 mg/kg, route oral
[12] = Plasma concentration in mouse at 50 mg/kg, po in presence of 1-aminobenzotriazole after 6 hrs; assay type: ADME, organism-based; parameters: dose 50 mg/kg, route oral
[13] = Plasma concentration in mouse at 50 mg/kg, po in presence of 1-aminobenzotriazole after 16 hrs; assay type: ADME, organism-based; parameters: dose 50 mg/kg, route oral
[14] = Bioavailability in Alderley Park rat at 2 mg/kg, iv and 5 mg/kg, po; assay type: ADME, organism-based; conditions: in vivo; how it was run: as §1
Rattus norvegicus = test: Inhibition of phospho-EGFR in LoVo cells xenografted rat at 300 mg/kg, po qd
[15] = Volume of distribution at steady state in Alderley Park mouse at 2 mg/kg, iv and 5 mg/kg, po; assay type: ADME, organism-based; conditions: in vivo, read-out: Vdss; how it was run: as §1
Mus musculus [16] = test: AUC in mouse at 50 mg/kg, po; assay type: ADME, organism-based, Plasma; parameters: dose 50 mg/kg, route oral; conditions: in vivo
How it was run: (§2)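 Female mice were given a single oral dose of 50 mg/kg without ABT. Total plasma concentration was measured at 2, 4, 6, 16 and 24 h, and AUC was derived.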

LoVo [17] = test: Growth inhibition of LoVo cells xenografted in mouse at 50 mg/kg, po bid; assay type: functional, organism-based; parameters: dose 50 mg/kg; conditions: Homo sapiens
How it was run: (§3)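 LoVo xenografts in mice were dosed orally at 50 mg/kg b.i.d. Tumour growth and tumour phospho-EGFR were assessed.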

Mus musculus [18] = test: Inhibition of phospho-EGFR in LoVo cells xenografted mouse at 50 mg/kg, po bid; assay type: functional, organism-based; parameters: dose 50 mg/kg; how it was run: as §3
[19] = Volume of distribution at steady state in Alderley Park Beagle dog at 50 mg/kg, iv and […], po; assay type: ADME, organism-based, Canis lupus familiaris; conditions: in vivo, read-out: Vdss; how it was run: as §1
Canis familiaris [20] = test: Bioavailability in Alderley Park Beagle dog at 50 mg/kg, iv and […], po; assay type: ADME, organism-based, Canis lupus familiaris; conditions: in vivo; how it was run: as §1
Canis familiaris [21] = test: AUC (0 to 24 hrs) in Alderley Park Beagle dog at […], po; assay type: ADME, organism-based, Canis lupus familiaris, Plasma; parameters: time < 24 hr, route oral; conditions: in vivo; how it was run: as §1
Mus musculus [22] = test: Inhibition of erbB2 phosphorylation in human BT474C cells xenografted mouse at 50 mg/kg, po bid for 21 days; assay type: functional; conditions: 504 h
[23] = target: Proto-oncogene tyrosine-protein kinase Src (Homo sapiens, UniProt P12931); test: Inhibition of Src
Proto-oncogene tyrosine-protein kinase Src, sequence (P12931 2-536 limits assumed): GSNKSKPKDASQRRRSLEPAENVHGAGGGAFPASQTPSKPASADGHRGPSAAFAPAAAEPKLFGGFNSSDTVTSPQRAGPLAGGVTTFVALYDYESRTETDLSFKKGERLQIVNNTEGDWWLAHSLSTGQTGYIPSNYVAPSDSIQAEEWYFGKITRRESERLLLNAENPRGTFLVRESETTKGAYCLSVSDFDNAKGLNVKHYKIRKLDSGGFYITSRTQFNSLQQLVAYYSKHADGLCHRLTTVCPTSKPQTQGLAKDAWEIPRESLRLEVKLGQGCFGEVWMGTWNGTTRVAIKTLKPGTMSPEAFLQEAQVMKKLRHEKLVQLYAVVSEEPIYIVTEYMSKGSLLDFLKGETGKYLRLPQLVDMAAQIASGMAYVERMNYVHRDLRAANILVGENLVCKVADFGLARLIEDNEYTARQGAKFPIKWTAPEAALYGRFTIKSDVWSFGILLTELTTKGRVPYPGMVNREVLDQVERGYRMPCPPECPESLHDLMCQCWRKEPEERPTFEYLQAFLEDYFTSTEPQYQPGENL

[24] = Clearance in Alderley Park rat at 2 mg/kg, iv and 5 mg/kg, po; assay type: ADME, organism-based; conditions: in vivo; how it was run: as §1
BT474C [25] = test: Antitumor activity against human BT474C cells xenografted mouse at 50 mg/kg, po bid for 21 days; assay type: functional, organism-based; parameters: dose 50 mg/kg
[26] = AUC in mouse at 50 mg/kg, po in presence of 1-aminobenzotriazole; assay type: ADME, organism-based; parameters: dose 50 mg/kg, route oral; conditions: plasma
Mus musculus [27] = test: Inhibition of erbB2 phosphorylation in human BT474C cells xenografted mouse at 50 mg/kg, po
Phospholipidosis = test: In vivo phospholipidosis in rat after 14 days at 600 mg/kg dose q.d.; assay type: ADME, organism-based; parameters: dose 600 mg/kg; conditions: 336 h
How it was run: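 Rat toxicology study lasting 14 days with once-daily dosing at up to 600 mg/kg, examined for phospholipidosis.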

[28] = AUC (0 to 24 hrs) in Alderley Park rat at 5 mg/kg, po; assay type: ADME, organism-based; parameters: time < 24 hr, dose 5 mg/kg, route oral; conditions: plasma; how it was run: as §1
[29] = Plasma concentration in mouse at 50 mg/kg, po in presence of 1-aminobenzotriazole after 2 hrs; assay type: ADME, organism-based; parameters: dose 50 mg/kg, route oral
[30] = Plasma concentration in mouse at 50 mg/kg, po in presence of 1-aminobenzotriazole after 24 hrs; assay type: ADME, organism-based; parameters: dose 50 mg/kg, route oral
[31] = Volume of distribution at steady state in Alderley Park rat at 2 mg/kg, iv and 5 mg/kg, po; assay type: ADME, organism-based; conditions: in vivo, read-out: Vdss; how it was run: as §1
Mus musculus [32] = test: Bioavailability in Alderley Park mouse at 2 mg/kg, iv and 5 mg/kg, po; assay type: ADME, organism-based; conditions: in vivo; how it was run: as §1
[33] = Plasma concentration in mouse at 50 mg/kg, po after 2 hrs; assay type: ADME, organism-based; parameters: dose 50 mg/kg, route oral; how it was run: as §2
[34] = target: Vascular endothelial growth factor receptor 2 (Homo sapiens, UniProt P35968); test: Inhibition of Kdr
Vascular endothelial growth factor receptor 2, sequence (P35968 whole entry): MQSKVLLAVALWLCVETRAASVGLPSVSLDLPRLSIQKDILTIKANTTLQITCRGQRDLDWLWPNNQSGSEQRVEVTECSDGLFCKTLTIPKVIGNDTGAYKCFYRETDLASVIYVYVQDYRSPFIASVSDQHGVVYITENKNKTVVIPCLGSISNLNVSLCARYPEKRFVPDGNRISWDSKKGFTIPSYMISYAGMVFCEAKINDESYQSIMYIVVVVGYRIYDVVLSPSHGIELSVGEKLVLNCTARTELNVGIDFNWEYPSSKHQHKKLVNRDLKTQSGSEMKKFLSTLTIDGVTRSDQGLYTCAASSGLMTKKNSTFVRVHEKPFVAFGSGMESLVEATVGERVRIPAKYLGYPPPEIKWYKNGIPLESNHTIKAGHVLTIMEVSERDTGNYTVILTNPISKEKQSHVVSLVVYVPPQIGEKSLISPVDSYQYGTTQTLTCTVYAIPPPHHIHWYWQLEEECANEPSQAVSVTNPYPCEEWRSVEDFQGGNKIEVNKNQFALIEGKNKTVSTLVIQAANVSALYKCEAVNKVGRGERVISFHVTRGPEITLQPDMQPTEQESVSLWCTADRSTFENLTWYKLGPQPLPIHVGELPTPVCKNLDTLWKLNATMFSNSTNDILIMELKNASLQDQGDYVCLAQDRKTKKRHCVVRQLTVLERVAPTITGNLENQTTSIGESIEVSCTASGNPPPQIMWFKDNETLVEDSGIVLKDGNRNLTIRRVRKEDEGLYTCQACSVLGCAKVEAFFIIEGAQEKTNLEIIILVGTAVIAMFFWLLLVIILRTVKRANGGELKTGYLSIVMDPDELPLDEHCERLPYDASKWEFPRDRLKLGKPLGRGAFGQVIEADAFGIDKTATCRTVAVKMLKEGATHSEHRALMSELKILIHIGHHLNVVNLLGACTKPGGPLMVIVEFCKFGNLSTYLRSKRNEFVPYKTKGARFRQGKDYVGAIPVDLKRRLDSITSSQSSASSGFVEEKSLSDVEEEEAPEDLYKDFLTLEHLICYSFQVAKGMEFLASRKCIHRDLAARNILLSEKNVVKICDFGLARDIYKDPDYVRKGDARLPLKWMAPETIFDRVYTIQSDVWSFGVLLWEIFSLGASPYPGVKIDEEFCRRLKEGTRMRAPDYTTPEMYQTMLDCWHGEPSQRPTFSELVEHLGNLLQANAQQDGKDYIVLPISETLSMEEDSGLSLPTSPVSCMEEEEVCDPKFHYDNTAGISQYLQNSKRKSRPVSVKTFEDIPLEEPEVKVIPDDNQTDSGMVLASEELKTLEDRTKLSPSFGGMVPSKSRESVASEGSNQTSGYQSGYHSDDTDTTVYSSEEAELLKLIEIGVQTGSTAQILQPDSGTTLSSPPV

SMILES: C[C@@H](COc1cccc2ncnc(Nc3ccc(OCc4ccccn4)c(Cl)c3)c12)N(C)C(=O)CO
IC50 [2]: 0.019 µM
logD [4]: 3
IC50 [5]: 2.58 µM
IC50 [6]: 0.131 µM

SMILES: CN(CCOc1cccc2ncnc(Nc3ccc(OCc4ccccn4)c(Cl)c3)c12)C(=O)CO
AUC (Mus musculus [8]): 0.02 µM·h
Activity (BT474C [9]): Active
Activity (LoVo [10]): inactive
concentration at 4 h [11]: 13.8 µM
concentration at 6 h [12]: 6.3 µM
IC50 (KB [1]): 8.14 µM
concentration at 16 h [13]: 0.026 µM
bioavailability [14]: 32%
Activity (Rattus norvegicus): inactive
IC50 [2]: 0.004 µM
Vd [15]: 0.7 L/kg
AUC (Mus musculus [16]): 0.89 µM·h
Activity (LoVo [17]): inactive
Activity (Mus musculus [18]): inactive
Vd [19]: 1 L/kg
F (Canis familiaris [20]): 51%
AUC (Canis familiaris [21]): 32 µM·h
inhibition in vivo at 50 mg/kg (Mus musculus [22]): 70%
IC50 [23]: > 1 µM
clearance [24]: 0.6 L/h/kg
IC50 [3]: 0.13 µM
logD [4]: 3
Activity (BT474C [25]): Active
AUC [26]: 99 µM·h
inhibition in vivo at 50 mg/kg (Mus musculus [27]): 70%
Phospholipidosis (Phospholipidosis): Not Active
IC50 [5]: 0.035 µM
AUC(0-t) at 24 h [28]: 5.5 µM·h
concentration at 2 h [29]: 16.5 µM
concentration at 24 h [30]: 0.007 µM
IC50 [6]: 0.043 µM
Vd [31]: 0.9 L/kg
F (Mus musculus [32]): 4%
concentration at 2 h [33]: 0.35 µM
IC50 (KB [7]): 0.621 µM
IC50 [34]: > 1 µM

SMILES: C[C@@H](CN(C)C(=O)CO)Oc1cccc2ncnc(Nc3ccc(OCc4ccccn4)c(Cl)c3)c12
IC50 [2]: 0.022 µM
logD [4]: 3
IC50 [5]: 0.191 µM
IC50 [6]: 0.291 µM

Second part, led by results:

IC50 (KB [1]): 6.94 µM
IC50 [2]: < 0.002 µM
logD [4]: 3
IC50 [5]: 0.002 µM
IC50 [6]: 0.011 µM
IC50 (KB [7]): 0.141 µM
SMILES: C[C@H](CN(C)C(=O)CO)Oc1cccc2ncnc(Nc3ccc(OCc4ccccn4)c(Cl)c3)c12
IC50 [3]: 0.034 µM

IC50 [2]: < 0.002 µM
logD [4]: 3
IC50 [5]: 0.003 µM
IC50 [6]: 0.011 µM
SMILES: C[C@H](COc1cccc2ncnc(Nc3ccc(OCc4ccccn4)c(Cl)c3)c12)N(C)C(=O)CO

IC50 [2]: < 0.002 µM
logD [4]: 3
IC50 [5]: 0.097 µM
IC50 [6]: 0.147 µM
SMILES: O=C(CO)N1CCC[C@@H]1COc1cccc2ncnc(Nc3ccc(OCc4ccccn4)c(Cl)c3)c12

IC50 [2]: 0.002 µM
logD [4]: 3
IC50 [5]: 0.327 µM
IC50 [6]: 0.259 µM
SMILES: O=C(CO)N1CCC[C@H]1COc1cccc2ncnc(Nc3ccc(OCc4ccccn4)c(Cl)c3)c12
